According to ChEMBL document CHEMBL5661968, “Antitumor activity of ZSTK474, a new phosphatidylinositol 3-kinase inhibitor” (J Natl Cancer Inst, 2006):
The source made the active and inactive calls. The calls are words filed in the database; no cut-off is given here.

Columns and labels:
U-251 = assay: Growth inhibition of human U-251 cells measured after 48 hrs by sulforhodamine B assay; format: functional
Procedure, shortened: (§1)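 JFCR39 panel lines were grown in RPMI 1640 with 5% FBS, penicillin and streptomycin at 37 °C in 5% CO2. After 48 h of drug exposure, total cellular protein was measured by sulforhodamine B staining. GI50 was calculated by a previously described method.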

[1] = biological target: Glycogen synthase kinase-3 beta (Homo sapiens) (UniProt P49841); assay: Inhibition of GSK-3beta phosphorylation at Ser9 residue in human A549 cells at 0.5 uM measured after 30 mins by Western blotting analysis; format: cell-based
Glycogen synthase kinase-3 beta (Homo sapiens), sequence (P49841 whole entry, looked up): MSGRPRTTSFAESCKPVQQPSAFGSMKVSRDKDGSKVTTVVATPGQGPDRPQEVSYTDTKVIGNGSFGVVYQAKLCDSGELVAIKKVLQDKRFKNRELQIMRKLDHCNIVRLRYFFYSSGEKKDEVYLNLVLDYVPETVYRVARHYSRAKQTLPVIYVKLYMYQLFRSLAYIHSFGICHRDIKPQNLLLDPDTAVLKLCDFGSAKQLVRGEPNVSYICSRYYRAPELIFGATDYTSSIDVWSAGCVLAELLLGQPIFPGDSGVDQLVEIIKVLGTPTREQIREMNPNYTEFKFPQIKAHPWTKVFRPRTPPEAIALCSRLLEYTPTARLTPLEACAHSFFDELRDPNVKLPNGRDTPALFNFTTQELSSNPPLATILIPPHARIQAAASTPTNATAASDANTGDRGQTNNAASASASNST

MEF [2] = assay: Inhibition of PI3K in platelet-derived growth factor induced mouse MEF cells assessed as reduction in membrane ruffling at 1 uM preincubated with compound for 15 mins followed by induction by immunoprecipitation based liquid scintillation spectroscopic analysis; format: cell-based
Procedure, shortened: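 Murine embryonic fibroblasts treated with or without 1 μM compound for 15 min, stimulated with PDGF (10 ng/mL) for 5 min, fixed in 3% formaldehyde 30 min at room temperature, permeabilized with 0.1% Triton X-100, F-actin stained with TRITC-phalloidin (0.1 μg/mL), viewed by fluorescence microscopy.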

[3] = […] toxicity in nude mouse xenografted with human A549 cells assessed as change in body weight at 800 mg/kg, po administered on day 0 to 13 except for day 3 and 10 measured after 28 days; format: organism-based; conditions: in vivo, 672 h, time 28 day
B16-F10 = assay: Antitumor activity against mouse B16-F10 cells implanted in BDF1 mouse assessed as tumor size relative to control (T/C) at 100 mg/kg, po administered daily measured after 14 days; conditions: 336 h
ACHN = assay: Growth inhibition of human ACHN cells measured after 48 hrs by sulforhodamine B assay; format: functional; procedure, shortened: as §1
KM12 = assay: Growth inhibition of human KM12 cells measured after 48 hrs by sulforhodamine B assay; format: functional; procedure, shortened: as §1
NCI-H522 = assay: Growth inhibition of human NCI-H522 cells measured after 48 hrs by sulforhodamine B assay; format: functional; procedure, shortened: as §1
OVCAR-4 = assay: Growth inhibition of human OVCAR-4 cells measured after 48 hrs by sulforhodamine B assay; format: functional; procedure, shortened: as §1
MEF [4] = assay: Inhibition of PI3K in platelet-derived growth factor induced mouse MEF cells assessed as reduction in PIP3 formation at 1 uM preincubated with compound for 15 mins followed by induction by immunoprecipitation based liquid scintillation spectroscopic analysis; format: cell-based
Procedure, shortened: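 Murine embryonic fibroblasts labelled 4 h at 37 °C in phosphate-free DMEM with 25 mM HEPES pH 7.4 and [32P]orthophosphate (0.1 mCi/mL); 1 μM compound for 15 min before PDGF (10 ng/mL) stimulation; PIP3 formation measured.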

[5] = Toxicity in nude mouse xenografted with human A549 cells assessed as change in body weight at 800 mg/kg, po administered on day 0 to 13 except for day 3 and 10 measured after 28 days (reference value: 14 %); format: organism-based; conditions: in vivo, 672 h, time 28 day
A549 [6] = assay: Inhibition of AKT phosphorylation at S473 residue in human A549 cells at 0.5 uM measured after 5 mins by Western blotting analysis; format: cell-based
SF-295 = assay: Growth inhibition of human SF-295 cells measured after 48 hrs by sulforhodamine B assay; format: functional; procedure, shortened: as §1
HCT-116 = assay: Growth inhibition of human HCT-116 cells measured after 48 hrs by sulforhodamine B assay; format: functional; procedure, shortened: as §1
[7] = biological target: Mitogen-activated protein kinase 1 (Homo sapiens) (UniProt P28482); assay: Inhibition of ERK2 phosphorylation at Thr-202/Tyr-204 residues in human A549 cells measured after 3 hrs by immunoblotting analysis; conditions: dose <= 2.0 µM
Mitogen-activated protein kinase 1 (Homo sapiens), sequence (P28482 whole entry): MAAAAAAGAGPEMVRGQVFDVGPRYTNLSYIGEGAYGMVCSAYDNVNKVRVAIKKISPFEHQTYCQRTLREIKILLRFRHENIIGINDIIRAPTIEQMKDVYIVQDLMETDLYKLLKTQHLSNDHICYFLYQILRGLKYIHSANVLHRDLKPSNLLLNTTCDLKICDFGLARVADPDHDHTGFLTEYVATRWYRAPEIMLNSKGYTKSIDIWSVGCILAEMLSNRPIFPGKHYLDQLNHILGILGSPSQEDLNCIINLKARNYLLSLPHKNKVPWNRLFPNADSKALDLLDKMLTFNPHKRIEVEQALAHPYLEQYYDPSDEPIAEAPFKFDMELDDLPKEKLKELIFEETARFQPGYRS

DU-145 = assay: Growth inhibition of human DU-145 cells measured after 48 hrs by sulforhodamine B assay; format: functional; procedure, shortened: as §1
HT-29 = assay: Growth inhibition of human HT-29 cells measured after 48 hrs by sulforhodamine B assay; format: functional; procedure, shortened: as §1
[8] = biological target: Ribosomal protein S6 kinase beta-1 (Homo sapiens) (UniProt P23443); assay: Inhibition of p70S6K phosphorylation at Thr-389 residue in human A549 cells measured after 3 hrs by immunoblotting analysis; format: cell-based; conditions: dose <= 2.0 µM
Ribosomal protein S6 kinase beta-1 (Homo sapiens), sequence (P23443 whole entry, looked up): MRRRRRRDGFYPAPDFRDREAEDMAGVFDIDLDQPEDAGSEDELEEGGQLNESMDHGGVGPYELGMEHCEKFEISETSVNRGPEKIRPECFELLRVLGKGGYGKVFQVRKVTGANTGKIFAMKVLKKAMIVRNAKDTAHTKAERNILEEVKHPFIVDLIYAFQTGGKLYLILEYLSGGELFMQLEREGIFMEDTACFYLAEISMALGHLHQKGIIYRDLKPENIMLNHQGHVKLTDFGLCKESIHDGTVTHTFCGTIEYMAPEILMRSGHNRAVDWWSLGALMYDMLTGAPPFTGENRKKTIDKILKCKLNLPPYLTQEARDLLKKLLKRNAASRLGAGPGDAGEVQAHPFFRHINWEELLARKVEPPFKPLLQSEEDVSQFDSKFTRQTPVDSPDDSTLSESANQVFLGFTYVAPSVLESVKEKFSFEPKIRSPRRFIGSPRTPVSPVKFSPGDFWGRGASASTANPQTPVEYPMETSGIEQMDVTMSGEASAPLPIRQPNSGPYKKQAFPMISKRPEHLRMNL
Procedure, shortened: (§2)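 A549 cells treated over 0 to 2.0 μM; lysed in 10 mM Tris–HCl pH 7.4, 50 mM NaCl, NaF, pyrophosphate, vanadate, EDTA, protease inhibitors, 0.5% NP-40, 0.1% SDS; proteins resolved by SDS-PAGE, blotted to PVDF, probed with phospho-specific antibodies, HRP secondary, ECL detection.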

[9] = biological target: Dual specificity mitogen-activated protein kinase kinase 2 (Homo sapiens) (UniProt P36507); assay: Inhibition of MEK2 phosphorylation at Ser-217/221 residues in human A549 cells measured after 3 hrs by immunoblotting analysis; conditions: dose <= 2.0 µM
Dual specificity mitogen-activated protein kinase kinase 2 (Homo sapiens), sequence (P36507 whole entry): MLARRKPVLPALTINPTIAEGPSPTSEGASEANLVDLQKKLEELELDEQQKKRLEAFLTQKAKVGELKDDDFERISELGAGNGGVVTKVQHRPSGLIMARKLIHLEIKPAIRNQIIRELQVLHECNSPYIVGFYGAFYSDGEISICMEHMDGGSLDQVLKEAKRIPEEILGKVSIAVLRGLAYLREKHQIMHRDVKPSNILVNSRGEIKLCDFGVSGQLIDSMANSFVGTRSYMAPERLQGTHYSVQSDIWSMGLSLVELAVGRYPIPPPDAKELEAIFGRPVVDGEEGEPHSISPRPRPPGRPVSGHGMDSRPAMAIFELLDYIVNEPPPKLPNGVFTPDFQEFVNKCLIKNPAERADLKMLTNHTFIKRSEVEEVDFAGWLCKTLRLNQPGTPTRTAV

MKN-45 = assay: Growth inhibition of human MKN-45 cells measured after 48 hrs by sulforhodamine B assay; format: functional; procedure, shortened: as §1
[10] = Growth inhibition of human HBC5 cells measured after 48 hrs by sulforhodamine B assay; format: functional; procedure, shortened: as §1
St-4 = assay: Growth inhibition of human St-4 cells measured after 48 hrs by sulforhodamine B assay; format: functional; procedure, shortened: as §1
Tuberin (Homo sapiens) = Tuberin (Homo sapiens) (UniProt P49815); assay: Inhibition of TSC-2 phosphorylation at ser-1462 residue in human A549 cells measured after 3 hrs by immunoblotting analysis; format: cell-based; conditions: dose <= 2.0 µM; procedure, shortened: as §2
Tuberin (Homo sapiens), sequence (P49815 whole entry): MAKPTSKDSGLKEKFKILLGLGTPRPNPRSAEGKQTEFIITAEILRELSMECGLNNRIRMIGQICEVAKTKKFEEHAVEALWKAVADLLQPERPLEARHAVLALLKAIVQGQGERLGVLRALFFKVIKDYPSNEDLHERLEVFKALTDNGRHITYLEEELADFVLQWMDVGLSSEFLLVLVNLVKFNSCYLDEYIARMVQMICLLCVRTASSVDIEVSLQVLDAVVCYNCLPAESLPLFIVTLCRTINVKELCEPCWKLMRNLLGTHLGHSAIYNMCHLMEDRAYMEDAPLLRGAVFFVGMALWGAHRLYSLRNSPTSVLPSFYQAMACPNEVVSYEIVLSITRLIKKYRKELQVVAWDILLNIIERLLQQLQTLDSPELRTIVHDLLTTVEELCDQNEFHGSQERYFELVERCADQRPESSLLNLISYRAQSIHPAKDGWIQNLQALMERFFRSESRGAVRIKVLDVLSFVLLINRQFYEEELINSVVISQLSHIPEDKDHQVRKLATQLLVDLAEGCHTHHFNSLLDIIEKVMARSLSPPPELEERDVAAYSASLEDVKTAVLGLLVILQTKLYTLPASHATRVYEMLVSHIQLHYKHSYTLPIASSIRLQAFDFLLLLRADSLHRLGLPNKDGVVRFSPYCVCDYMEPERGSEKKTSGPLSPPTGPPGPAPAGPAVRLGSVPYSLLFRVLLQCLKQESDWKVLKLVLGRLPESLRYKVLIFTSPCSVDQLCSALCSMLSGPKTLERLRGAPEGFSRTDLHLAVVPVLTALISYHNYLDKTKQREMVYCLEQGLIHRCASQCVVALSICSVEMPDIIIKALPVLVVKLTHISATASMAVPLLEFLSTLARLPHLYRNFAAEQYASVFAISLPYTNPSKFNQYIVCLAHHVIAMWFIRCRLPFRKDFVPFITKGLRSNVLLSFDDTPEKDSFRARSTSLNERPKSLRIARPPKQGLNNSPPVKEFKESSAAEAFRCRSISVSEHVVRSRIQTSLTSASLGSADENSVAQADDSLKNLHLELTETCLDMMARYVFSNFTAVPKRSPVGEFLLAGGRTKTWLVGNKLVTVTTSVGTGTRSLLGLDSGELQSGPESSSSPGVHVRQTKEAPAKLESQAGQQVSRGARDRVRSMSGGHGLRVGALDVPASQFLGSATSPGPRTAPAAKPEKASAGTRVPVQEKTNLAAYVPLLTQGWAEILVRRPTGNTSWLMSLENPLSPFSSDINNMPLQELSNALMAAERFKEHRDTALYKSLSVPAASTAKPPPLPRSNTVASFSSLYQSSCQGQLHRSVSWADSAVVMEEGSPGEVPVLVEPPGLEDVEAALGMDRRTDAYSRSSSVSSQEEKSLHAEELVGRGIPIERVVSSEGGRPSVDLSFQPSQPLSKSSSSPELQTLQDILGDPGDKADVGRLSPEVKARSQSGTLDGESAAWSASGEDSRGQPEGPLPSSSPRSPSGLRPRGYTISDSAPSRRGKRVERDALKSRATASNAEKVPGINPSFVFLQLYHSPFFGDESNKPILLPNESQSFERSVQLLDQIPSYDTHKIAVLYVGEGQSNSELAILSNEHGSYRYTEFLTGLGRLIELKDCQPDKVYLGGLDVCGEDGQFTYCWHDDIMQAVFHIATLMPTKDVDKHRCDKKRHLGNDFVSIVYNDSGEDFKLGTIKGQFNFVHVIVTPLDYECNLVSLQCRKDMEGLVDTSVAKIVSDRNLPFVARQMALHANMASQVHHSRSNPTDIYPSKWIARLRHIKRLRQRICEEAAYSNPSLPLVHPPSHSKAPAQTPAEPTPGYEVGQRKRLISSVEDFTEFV

[11] = Toxicity in nude mouse xenografted with human PC-3 cells assessed as change in body weight at 400 mg/kg, po administered on day 0 to 13 except for day 3 and 10 measured after 28 days (reference value: 17 %); format: organism-based; conditions: in vivo, 672 h, time 28 day
A549 [12] = assay: Reversible inhibition of PI3K in human A549 cell lysate at 1 uM preincubated with compound for 5 mins followed by [gamma-32p]-ATP addition measured after 20 mins by immunoprecipitation based liquid scintillation spectroscopic analysis; format: subcellular; conditions: time 25.0 min
Procedure, shortened: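 Anti-p85 immunoprecipitates from A549 lysate treated 5 min with 1 μM compound, then split: one aliquot washed four times in 100 mM NaCl, 20 mM Tris pH 7.5 to remove free inhibitor, the other unwashed; both assayed with [γ-32P]ATP and phosphatidylinositol, PI3P counted by scintillation.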

SF-539 = assay: Growth inhibition of human SF-539 cells measured after 48 hrs by sulforhodamine B assay; format: functional; procedure, shortened: as §1
PC-3 = assay: Antitumor activity against human PC-3 cells xenografted in nude mouse assessed as inhibition of tumor growth at 400 mg/kg, po administered on day 0 to 13 except for day 3 and 10 measured after 14 days; format: functional, organism-based; conditions: time 14.0 day
Procedure, shortened: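 Female BALB/c-background nude mice were implanted s.c. with 3 × 3 × 3 mm tumor fragments. At 100–300 mm3 tumor volume (day 0), groups of five were randomized and dosed orally at 400 mg/kg on days 0–13, skipping days 3 and 10. Caliper volume was (L×W2)/2, relative to day 0 (RTV). T/C% on day 14 = 100 × mean treated RTV / mean control RTV.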

[13] = Toxicity in nude mouse xenografted with human WiDr cells assessed as change in body weight at 400 mg/kg, po administered on day 0 to 13 except for day 3 and 10 measured after 28 days (reference value: 17 %); format: organism-based; conditions: in vivo, 672 h, time 28 day
A549 [14] = assay: Growth inhibition of human A549 cells measured after 48 hrs by sulforhodamine B assay; format: functional; procedure, shortened: as §1

GI50 (U-251): 1100 nM | inhibition [1]: Active | GI50 (ACHN): 407 nM | GI50 (NCI-H522): 151 nM | GI50 (OVCAR-4): 182 nM | GI50 (HCT-116): 1510 nM | inhibition [7]: inactive | GI50 (DU-145): 912 nM | GI50 (HT-29): 447 nM | inhibition [8]: Dose-Dependent Effect | inhibition [9]: inactive | GI50 (MKN-45): 288 nM | inhibition (Tuberin (Homo sapiens)): Dose-Dependent Effect | inhibition (A549 [12]): Active | GI50 (A549 [14]): 501 nM
SMILES: FC(F)c1nc2ccccc2n1-c1nc(N2CCOCC2)nc(N2CCOCC2)n1 [ZSTK-474]
inhibition (MEF [2]): Active | Activity [3]: Non-Toxic | T/C at 100 mg/kg (B16-F10): 28.5% | GI50 (KM12): 1660 nM | inhibition (MEF [4]): Active | Activity [5]: Non-Toxic | inhibition (A549 [6]): Active | GI50 (SF-295): 186 nM | GI50 [10]: 28.2 nM | GI50 (St-4): 1700 nM | Activity [11]: 17% | GI50 (SF-539): 347 nM | Activity (PC-3): Active | Activity [13]: 3%
